Results reported in ChEMBL document CHEMBL1142518, “Potential nicotinic acetylcholine receptor ligands from 2,4-methanoproline derivatives” (J Med Chem, 2008).
The source made the active and inactive calls. The calls are words filed in the database; no cut-off is given here.

How the values were obtained:
[1] = target: Neuronal acetylcholine receptor; alpha4/beta2 (Homo sapiens) (UniProt P17787+P43681); assay: Binding affinity to human nAChR-alpha-4-beta-2 in HEK293 cells; assay type: cell-based
Procedure, shortened: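 Cloned human α4β2 nAChR in HEK-293 cell membranes, tested by SPA radioligand binding. Used [3H]epibatidine 1 nM, WGA-coated PVT beads 1 mg/well and 30 µg membrane protein/well, in Tris-HCl buffer (50 mM, 150 mM NaCl, 5 mM KCl, pH 7.4). Nonspecific binding defined with 10 µM epibatidine. Incubated 2-4 h at room temperature and read by scintillation counting. 4-parameter logistic IC50 converted to Ki by Cheng-Prusoff.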

[2] = target: Neuronal acetylcholine receptor; alpha3/beta4 (Homo sapiens) (UniProt P30926+P32297); assay: Binding affinity to human nAChR-alpha-3-beta-4 in HEK293 cells; assay type: cell-based
Procedure, shortened: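 Scintillation proximity assay on membranes from HEK-293 cells expressing cloned human α3β4 nAChR. [3H]epibatidine 2 nM, WGA-coated PVT beads 1.5 mg/well, 30 µg membrane protein/well, in 50 mM Tris-HCl, 150 mM NaCl, 5 mM KCl, pH 7.4. Nonspecific binding defined with 10 µM epibatidine. Equilibrated 2-4 h at room temperature, then scintillation counted. IC50 from 4-parameter logistic fit, converted to Ki by Cheng-Prusoff.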

Structure (SMILES)	Activity [1]	Activity [2]
Clc1ccc(OCC23CC(CN2)C3)cn1	inactive	inactive
Cc1cc(C23CC(CN2)C3)on1	inactive	inactive
Cc1cc(CCC23CC(CN2)C3)on1	inactive	inactive
c1ccc(OCC23CC(CN2)C3)cc1	inactive	inactive
Cc1cc(/C=C/C23CC(CN2)C3)on1	inactive	inactive
c1cncc(OCC23CC(CN2)C3)c1	inactive	inactive
